Data: ChEMBL document CHEMBL1123247, “Nucleoside conjugates. 7. Synthesis and antitumor activity of 1-beta-D-arabinofuranosylcytosine conjugates of ether lipids” (J Med Chem, 1986)

How the values were obtained:
L1210 [1] = experiment: Antitumor activity was determined against the ic implanted L1210 lymphoid leukemia in mice by range in survival days at 100 mg/kg (treatment of 1-5qd schedule) dosage; Range is 21-24; type: functional, Mus musculus
L1210 [2] = experiment: Antitumor activity against ip implanted L1210 leukemia in mice expressed as active dose range (1 qd treatment schedule) required to produce increase in life span by >25% was determined; Range is 300-400; type: functional, Mus musculus
Outline: (§1)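 DBA/2J mice, groups of 6 (23-28 g), were inoculated ip with 1 × 10^6 L1210 cells on day 0. Dosing was ip from 24 h, in 0.9% NaCl with 0.5% Tween-80 (sonicated solution or suspension). Mice were observed daily until death or day 45. Median survival T/C followed NCI protocols, and ILS = (T/C − 1) × 100. Active range means doses giving ILS ≥25%; optimal dose means greatest ILS.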

L1210 [3] = experiment: Antitumor activity was determined against the ip implanted L1210 leukemia in mice by percent increase in life span at 80 mg/kg (treatment of 1-5qd schedule) dosage; type: functional, Mus musculus; conditions: route intraperitoneal
Outline: (§2)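 DBA/2J mice in groups of 6 (wt 23-28 g) were inoculated ip with 1×10^6 L1210 cells on day 0. Dosing was ip from 24 h, in 0.9% NaCl with 0.5% Tween-80 (conjugates sonicated), across a range of doses. Mice were observed daily until death or 45 days. Median T/C was computed from survivors per NCI protocols, and ILS = (T/C − 1)×100.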

P388 [4] = experiment: Antitumor activity against ip implanted P388 leukemia in mice expressed as active dose range (1,5,9qd treatment schedule) required to produce increase in life span by >25% was determined; Range is 67-133; type: functional, Mus musculus
Outline: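 P388 leukemia: 1 × 10^6 cells were given ip on day 0 to DBA/2J mice, groups of 6 (23-33 g). Treatment was ip from 24 h after inoculation, vehicle 0.9% NaCl with 0.5% Tween-80. Mice were observed daily until death or 45 days. Median survival T/C was calculated from survivors per NCI protocols, and ILS = (T/C − 1) × 100. Active range means doses giving ILS ≥25%; optimal dose means greatest ILS.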

P388 [5] = experiment: Antitumor activity was determined against the ip implanted P388 leukemia in mice by change in […] at 133 mg/kg (treatment of 1qd schedule) dosage; type: functional, Mus musculus; conditions: dose 300 mg/kg; route intraperitoneal; in the assay text read “300 mg/kg” for “133 mg/kg”
Outline: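 P388 leukemia, 1×10^6 cells implanted ip on day 0 into DBA/2J mice, groups of 6 (wt 23-33 g). Dosing ip started 24 h post-inoculation, vehicle 0.9% NaCl containing 0.5% Tween-80. Animals were observed daily until death or 45 days. Outputs were weight change, median survival T/C from survivors per NCI protocols, and %ILS = (T/C − 1) × 100.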

P388 [6] = experiment: Antitumor activity was determined against the ip implanted P388 leukemia in mice by 45-day survivors in mice at 300 mg/kg (treatment of 1qd schedule) dosage; conditions: route intraperitoneal
L1210 [7] = experiment: Antitumor activity was determined against the ic implanted L1210 lymphoid leukemia in mice by median survival time at 100 mg/kg (treatment of 1-5qd schedule) dosage; 22.0/7.0
L1210 [8] = experiment: Antitumor activity was determined against the ic implanted L1210 lymphoid leukemia in mice by median survival time at 167 mg/kg (treatment of 1, 5, 9qd schedule) dosage; 21.0/7.0
CML/BC = experiment: Compound was tested for the inhibition of CML/BC(chronic myeloid leukemia, blast crisis); type: functional, cell-based; conditions: Homo sapiens
Outline: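 Human leukemia and solid tumor cells in culture were exposed to compound for 48 h. Viability was scored by trypan blue dye exclusion. IC50 (50% inhibition) was estimated from response curves of three separate experiments.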

L1210 [9] = experiment: Antitumor activity against the ic implanted L1210 lymphoid leukemia in mice expressed as optimal dose (1-9qd treatment schedule) required to produce greatest increase in life span was determined; type: functional, Mus musculus
Outline: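 DBA/2J mice, groups of 6 (26-32 g), got 1 × 10^5 L1210 cells ic on day 0. Dosing was ip starting 24 h later, as a sonicated solution or suspension in 0.9% NaCl with 0.5% Tween-80, over a wide dose range. Mice were followed daily until death. Median survival T/C was taken from survivors per NCI protocols, and ILS = (T/C − 1) × 100. Active range means doses giving ILS ≥25%; optimal dose means greatest ILS.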

L1210 [10] = experiment: Antitumor activity was determined against the ip implanted L1210 leukemia in mice by percent median survival rate (treated/control) at 200 mg/kg (treatment of 1-5qd schedule) dosage; 17.0/7.0; type: functional, Mus musculus; conditions: route intraperitoneal; outline: as §2
L1210 [11] = experiment: Antitumor activity was determined against the ip implanted L1210 leukemia in mice by range in survival days at 400 mg/kg (treatment of 1qd schedule) dosage; Range is 15-29; type: functional, Mus musculus; conditions: route intraperitoneal
Outline: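 DBA/2J mice, 23-28 g, in groups of 6, were inoculated ip with 1×10^6 L1210 cells on day 0. Dosing was ip starting 24 h later on the stated daily schedules. Conjugates were given as sonicated solutions and reference prodrugs as suspensions in 0.9% NaCl with 0.5% Tween-80. Mice were observed daily until death or 45 days. Median survival T/C was calculated from survivors per NCI protocols.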

L1210 [12] = experiment: Antitumor activity against ip implanted L1210 leukemia in mice expressed as active dose range (1 qd treatment schedule) required to produce increase in life span by >25% was determined; Range is 300-500; type: functional, Mus musculus; outline: as §1
L1210 [13] = experiment: Antitumor activity was determined against the ip implanted L1210 leukemia in mice by 45-day survivors in mice at 100 mg/kg (treatment of 1-5qd schedule) dosage; type: functional, Mus musculus; conditions: route intraperitoneal; outline: as §2
L1210 [14] = experiment: Antitumor activity was determined against the ic implanted L1210 lymphoid leukemia in mice by range in survival days at 133 mg/kg (1,5,9qd treatment schedule) dosage; Range is 15-22; type: functional, Mus musculus
L1210 [15] = experiment: Antitumor activity was determined against the ic implanted L1210 lymphoid leukemia in mice by change in […] at 80 mg/kg (1-5qd treatment schedule) dosage; type: functional, Mus musculus
Outline: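 DBA/2J mice, 6 per group (wt 26-32 g), inoculated ic with 1×10^5 L1210 cells on day 0. Dosing ip began 24 h after inoculation, with a sonicated solution or suspension in 0.9% NaCl containing 0.5% Tween-80, given over a range of doses. Animals were followed daily until death. Body weight change, median survival T/C, and %ILS = (T/C − 1) × 100 were computed from survivors per NCI protocols.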

L1210 [16] = experiment: Antitumor activity was determined against the ip implanted L1210 leukemia in mice by percent increase in life span at 40 mg/kg (treatment of 1-5qd schedule) dosage; type: functional, Mus musculus; conditions: route intraperitoneal; outline: as §2

CCCCCCCCCCCCCCCCOCC(COP(=O)(O)OP(=O)(O)OC[C@H]1O[C@@H](n2ccc(N)nc2=O)[C@@H](O)[C@@H]1O)OC(=O)CCCCCCCCCCCCCCC (mixture of isomers) showed a Range (L1210 [1]) of 21, an Active dose range (L1210 [2]) of 300 mg/kg/day and an ILS (L1210 [3]) of 264. For the same compound, the Active dose range (P388 [4]) was 67 mg/kg/day, the Weight change (P388 [5]) was -1.51 g mouse-1 and the Survivors (P388 [6]) was 6. It also gave a median survival time (L1210 [7]) of 22 days and a median survival time (L1210 [8]) of 21 days.

Compound Nc1ccn([C@@H]2O[C@H](CO)[C@@H](O)[C@@H]2O)c(=O)n1 [CYTARABINE] has an IC50 (CML/BC) of 210 nM, an Optimal dose (L1210 [9]) of 100 mg and a median survival time (L1210 [10]) of 17 days.

CCCCCCCCCCCCCCCCCCOCC(COP(=O)(O)OP(=O)(O)OC[C@H]1O[C@@H](n2ccc(N)nc2=O)[C@@H](O)[C@@H]1O)OC(=O)CCCCCCCCCCCCCCC (mixture of isomers) was tested, and the Range (L1210 [11]) was 15, the Active dose range (L1210 [12]) was 300 mg/kg/day and the Survivors (L1210 [13]) was 0.

With CCCCCCCCCCCCCCCC(=O)OC[C@H](COP(=O)(O)OP(=O)(O)OC[C@H]1O[C@@H](n2ccc(N)nc2=O)[C@@H](O)[C@@H]1O)OC(=O)CCCCCCCCCCCCCCC the Range (L1210 [14]) was 15, the Weight change (L1210 [15]) was -5.24 g mouse-1 and the ILS (L1210 [16]) was 275.
